# According to ChEMBL document CHEMBL2146441, “2,6-Disubstituted imidazo[2,1-b][1,3,4]thiadiazoles: search for anticancer agents” (2012):
# What was measured:
# Type in all cases: functional
# LOX IMVI = assay: Cytotoxicity against human LOXIMVI cells assessed as cell growth at 10^-5 M after 48 hrs by SRB assay; settings: read-out: Activity
# PC-3 = assay: Cytotoxicity against human PC3 cells assessed as cell growth at 10^-5 M after 48 hrs by SRB assay; settings: PC-3, 48 h, read-out: Activity
# NCI-H23 [1] = assay: Growth inhibition of human NCI-H23 cells at 10^-4 M after 48 hrs by SRB assay; set-up: scale not given: the % may be the effect or the level left
# SW-620 = assay: Growth inhibition of human SW620 cells after 48 hrs by SRB assay; settings: SW-620, 48 h; for CC50: read-out: LC50 (the source's name)
# Method in brief: (§1)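 Adherent NCI-60 lines grown in RPMI 1640 with 5% FBS, seeded at 5000–40,000 cells/well, and preincubated 24 h at 37 °C, 5% CO2. Compound, stocked in DMSO, given either once at 10^-5 M or at five 10-fold dilutions for 48 h. Cells fixed with cold TCA (final 10%), stained with 0.4% SRB, and read at 515 nm. GI50 taken as 50% reduction in net protein increase versus time-zero and control plates.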
# MDA-MB-231 = assay: Cytotoxicity against human MDA-MB-231 cells assessed as cell growth at 10^-5 M after 48 hrs by SRB assay; settings: MDA-MB-231, 48 h, read-out: Activity
# KM12 = assay: Cytotoxicity against human KM12 cells assessed as cell growth at 10^-4 M after 48 hrs by SRB assay; settings: KM12, 48 h, read-out: Activity
# SK-MEL-28 = assay: Cytotoxicity against human SK-MEL-28 cells assessed as cell growth at 10^-5 M after 48 hrs by SRB assay; settings: SK-MEL-28, 48 h, read-out: Activity
# A498 = assay: Cytotoxicity against human A498 cells assessed as cell growth at 10^-5 M after 48 hrs by SRB assay; settings: A498, 48 h, read-out: Activity
# Method in brief: (§2)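 NCI-60 screen: lines kept in RPMI 1640 with 5% FBS, seeded at 5000–40,000 cells/well by doubling time, preincubated 24 h at 37 °C in 5% CO2. Time-zero plates TCA-fixed at drug addition. DMSO stocks diluted in medium, 48 h exposure. Fixation in cold TCA (final 10% adherent, 16% suspension), 0.4% SRB stain, solubilised in 10 mM Tris base, A515. Percent growth computed against control and time-zero.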
# NCI-H23 [2] = assay: Growth inhibition of human NCI-H23 cells at 10^-5 M after 48 hrs by SRB assay; set-up: scale not given: the % may be the effect or the level left
# OVCAR-4 = assay: Growth inhibition of human OVCAR4 cells after 48 hrs by SRB assay; settings: OVCAR-4, 48 h; method in brief: as §1
# UO-31 [3] = assay: Growth inhibition of human UO31 cells after 48 hrs by SRB assay; settings: UO-31, 48 h; method in brief: as §1
# SK-MEL-5 [4] = assay: Growth inhibition of human SK-MEL-5 cells at 10^-8 M after 48 hrs by SRB assay; set-up: scale not given: the % may be the effect or the level left
# T47D = assay: Cytotoxicity against human T47D cells assessed as cell growth at 10^-6 M after 48 hrs by SRB assay; settings: read-out: Activity
# NCI-H23 [5] = assay: Growth inhibition of human NCI-H23 cells at 10^-7 M after 48 hrs by SRB assay; set-up: scale not given: the % may be the effect or the level left
# SK-MEL-5 [6] = assay: Growth inhibition of human SK-MEL-5 cells at 10^-7 M after 48 hrs by SRB assay; set-up: scale not given: the % may be the effect or the level left
# Malme-3M = assay: Cytotoxicity against human MALME-3M cells assessed as cell growth at 10^-4 M after 48 hrs by SRB assay; settings: read-out: Activity
# MDA-MB-435 = assay: Cytotoxicity against human MDA-MB-435 cells assessed as cell growth at 10^-7 M after 48 hrs by SRB assay; settings: MDA-MB-435, 48 h, read-out: Activity
# COLO = assay: Growth inhibition of human COLO […] cells after 48 hrs by SRB assay
# Method in brief: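 Same 48 h NCI-60 five-dose SRB protocol. Adherent lines were fixed with cold TCA at 10% final; suspension lines such as CCRF-CEM were fixed with 16% final TCA. Stain was 0.4% SRB in 1% acetic acid for 10 min, solubilized in 10 mM Tris base and read at 515 nm. GI50 came from log concentration–growth curves, solving [(Ti−Tz)/(C−Tz)]×100 = 50.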
# SK-MEL-5 [7] = assay: Growth inhibition of human SK-MEL-5 cells after 48 hrs by SRB assay; settings: SK-MEL-5, 48 h, read-out: LC50 (the source's name); method in brief: as §1
# SK-MEL-5 [8] = assay: Growth inhibition of human SK-MEL-5 cells at 10^-5 M after 48 hrs by SRB assay; set-up: scale not given: the % may be the effect or the level left
# ACHN = assay: Cytotoxicity against human ACHN cells assessed as cell growth at 10^-4 M after 48 hrs by SRB assay; settings: read-out: Activity; method in brief: as §2
# SK-MEL-5 [9] = assay: Growth inhibition of human SK-MEL-5 cells at 10^-6 M after 48 hrs by SRB assay; set-up: scale not given: the % may be the effect or the level left
# [10] = Cytotoxicity against human NCI-ADR-RES cells assessed as cell growth at 10^-4 M after 48 hrs by SRB assay; settings: read-out: Activity
# MDA-MB-468 = assay: Cytotoxicity against human MDA-MB-468 cells assessed as cell growth at 10^-6 M after 48 hrs by SRB assay; settings: MDA-MB-468, 48 h, read-out: Activity
# A549 [11] = assay: Cytotoxicity against human A549 cells assessed as cell growth at 10^-8 M after 48 hrs by SRB assay; settings: A549, 48 h, read-out: Activity; method in brief: as §2
# A549 [12] = assay: Cytotoxicity against human A549 cells assessed as cell growth at 10^-4 M after 48 hrs by SRB assay; settings: A549, 48 h, read-out: Activity
# MCF7 = assay: Cytotoxicity against human MCF7 cells assessed as cell growth at 10^-8 M after 48 hrs by SRB assay; settings: MCF7, 48 h, read-out: Activity
# HCC 2998 = assay: Cytotoxicity against human HCC2998 cells assessed as cell growth at 10^-5 M after 48 hrs by SRB assay; settings: HCC 2998, 48 h, read-out: Activity
# Method in brief: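 NCI-60 five-dose screen. Cells were grown in RPMI 1640 with 5% FBS and seeded at 5000–40,000 cells/well according to doubling time. They were pre-incubated 24 h at 37 °C in 5% CO₂, and time-zero (Tz) plates were TCA-fixed at drug addition. Five 10-fold dilutions of DMSO stock were applied for 48 h. Read-out was SRB staining, 515 nm absorbance, with percent growth calculated versus Tz and untreated control.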
# NCI-H23 [13] = assay: Growth inhibition of human NCI-H23 cells at 10^-8 M after 48 hrs by SRB assay; set-up: scale not given: the % may be the effect or the level left
# HOP-92 = assay: Cytotoxicity against human HOP92 cells assessed as cell growth at 10^-6 M after 48 hrs by SRB assay; settings: HOP-92, 48 h, read-out: Activity
# UO-31 [14] = assay: Cytotoxicity against human UO31 cells assessed as cell growth at 10^-5 M after 48 hrs by SRB assay; settings: UO-31, 48 h, read-out: Activity
SMILES,growth at 10 µM (LOX IMVI),growth at 10 µM (PC-3),GI50 (SW-620),TGI (SW-620),CC50 (SW-620),growth at 10 µM (MDA-MB-231),growth at 100 µM (KM12),growth at 10 µM (SK-MEL-28),growth at 10 µM (A498),GI50 (OVCAR-4),TGI (OVCAR-4),GI50 (UO-31 [3]),LC50 (UO-31 [3]),TGI (UO-31 [3]),growth at 1 µM (T47D),growth at 100 µM (Malme-3M),growth at 0.1 µM (MDA-MB-435),GI50 (COLO),LC50 (COLO),TGI (COLO),other results
COc1ccc(-c2nn3cc(-c4cccc(N)c4)nc3s2)cc1,26%,10%,6.08 µM,76.6 µM,> 100 µM,5%,-48%,28%,-17%,1.54 µM,15.1 µM,1.46 µM,63.3 µM,10.2 µM,57%,-66%,88%,7.08 µM,86 µM,26.7 µM,Activity (NCI-H23 [1]): 2%; Activity (NCI-H23 [2]): 35%; CC50 (OVCAR-4; read-out: LC50 (the source's name)): > 100 µM; Activity (SK-MEL-5 [4]): 91%; Activity (NCI-H23 [5]): 89%; Activity (SK-MEL-5 [6]): 91%; CC50 (SK-MEL-5 [7]): 3.32 µM; Activity (SK-MEL-5 [8]): 1%; growth at 100 µM (ACHN): -53%; Activity (SK-MEL-5 [9]): 75%; growth at 100 µM [10]: -11%; growth at 1 µM (MDA-MB-468): 68%; growth at 0.01 µM (A549 [11]): 106%; growth at 100 µM (A549 [12]): -46%; growth at 0.01 µM (MCF7): 86%; growth at 10 µM (HCC 2998): 51%; Activity (NCI-H23 [13]): 92%
COc1ccc(-c2nn3cc(-c4ccc(O)cc4O)nc3s2)cc1,4%,14%,3.96 µM,> 100 µM,> 100 µM,-54%,2%,3%,-50%,1.38 µM,3.39 µM,1.44 µM,> 100 µM,3.97 µM,71%,-28%,91%,5.82 µM,> 100 µM,36.8 µM,growth at 1 µM (HOP-92): 25%; growth at 100 µM (ACHN): 6%; growth at 1 µM (MDA-MB-468): 59%; growth at 10 µM (UO-31 [14]): -46%; growth at 0.01 µM (A549 [11]): 96%; growth at 0.01 µM (MCF7): 92%; growth at 10 µM (HCC 2998): 34%
